Reference: ChEMBL document CHEMBL1154792, “chi-Conopeptide pharmacophore development: toward a novel class of norepinephrine transporter inhibitor (Xen2174) for pain” (J Med Chem, 2009)
The source made the active and inactive calls. No cut-off for these calls is given here.

Target: Sodium-dependent noradrenaline transporter (Homo sapiens, UniProt P23975)
Assay: Displacement of [3H]nisoxetine from human NET expressed in COS7 cells
Format: cell-based
Conditions: COS-7
In short: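 Membranes from COS-7 cells transfected with human NET were incubated with [3H]nisoxetine (4.3 nM) with or without peptide (1 nM to 100 μM, triplicate) for 1 h at RT. Filter-retained radioactivity was counted by liquid scintillation, and values are given as pIC50. Data are means of 2–5 experiments in triplicate; peptide concentration was set by calibrated HPLC at 214 nm.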

Sequence of Sodium-dependent noradrenaline transporter (P23975 whole entry): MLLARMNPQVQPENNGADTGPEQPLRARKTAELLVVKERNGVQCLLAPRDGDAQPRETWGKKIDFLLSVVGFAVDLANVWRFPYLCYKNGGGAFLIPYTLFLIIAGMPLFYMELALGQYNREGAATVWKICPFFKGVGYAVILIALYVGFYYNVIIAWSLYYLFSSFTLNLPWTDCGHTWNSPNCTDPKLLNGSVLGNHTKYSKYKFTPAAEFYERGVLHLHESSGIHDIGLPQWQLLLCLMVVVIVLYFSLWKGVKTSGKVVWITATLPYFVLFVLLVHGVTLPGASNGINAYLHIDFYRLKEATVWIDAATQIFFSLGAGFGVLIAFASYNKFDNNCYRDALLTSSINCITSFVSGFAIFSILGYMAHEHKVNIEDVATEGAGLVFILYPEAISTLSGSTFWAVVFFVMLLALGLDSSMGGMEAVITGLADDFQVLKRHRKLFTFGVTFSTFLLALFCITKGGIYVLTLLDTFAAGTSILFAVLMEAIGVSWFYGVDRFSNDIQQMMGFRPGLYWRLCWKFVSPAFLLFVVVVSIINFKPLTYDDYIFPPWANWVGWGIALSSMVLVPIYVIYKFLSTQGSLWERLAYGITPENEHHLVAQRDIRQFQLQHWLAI

How did the Activity turn out when `CC(C)C[C@@H]1NC(=O)[C@H](CCCCN)NC(=O)[C@H](Cc2ccc(O)cc2)NC(=O)CNC(=O)C[C@@H]2CSSC[C@H](CC(=O)N[C@@H](Cc3cnc[nH]3)C(=O)N3CC[C@H](O)[C@H]3C(=O)N[C@H](CC(=O)O)CSSC[C@H](NC(=O)[C@@H](NC(=O)CNC(=O)[C@@H]3CCC(=O)N3)C(C)C)CC(=O)N2)NC1=O` was run?
The Activity was “inactive”.
